# Screening data as filed in PubChem.
# Hits are enriched below; roughly 1.9% of the tested compounds scored in any of these assays.
# UBC13 inh = inhibitors of human UBC13 polyubiquitin chain formation; AID 485273; 330,000 tested, 0.47% active; inhibition, % at 20 µM; TR-FRET; in the data active = inhibition above about 45%, passing the limit was not always enough
# IDE act = IDE (human) activation, cell-based | activation, % at 5.96 µM | AID 493087 | 340,000 tested, 0.073% active | P14735 | HEK cells, FAbeta-B cleavage, fluorescence polarization; 0% vehicle, 100% cell-free pure enzyme wells;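 active = activation above the mean of all tested compounds plus 3 SD, set per screening campaign, cut at about 17% in these data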
# procasp7 counter = activates human procaspase-7, counter-screen for procaspase-3 activators; AID 463210; recombinant procaspase-7, Ac-DEVD-pNA absorbance 405 nm; D23A/D198A/D206A triple mutant, cannot self-cleave; scale: DMSO 0, 5 µM enzyme 100; P55210; activation, % at 8.5 µM; 330,000 tested, 0.093% active;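 active = percent activation above the screen-wide mean plus 3 SD, cut at about 25% in these data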
# Target sequence (P55210 whole entry D23A/D198A/D206A): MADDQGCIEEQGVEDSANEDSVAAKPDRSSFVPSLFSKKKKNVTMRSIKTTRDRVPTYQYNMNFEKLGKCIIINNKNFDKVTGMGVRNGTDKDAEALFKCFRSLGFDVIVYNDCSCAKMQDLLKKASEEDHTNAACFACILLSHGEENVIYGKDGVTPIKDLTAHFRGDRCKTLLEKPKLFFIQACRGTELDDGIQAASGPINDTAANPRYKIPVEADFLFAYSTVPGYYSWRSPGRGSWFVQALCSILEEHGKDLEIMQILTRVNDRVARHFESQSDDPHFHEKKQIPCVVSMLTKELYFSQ
#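 Assay system – Uncleavable procaspase-7 mutant enzyme · Quantity – 2 µM procaspase-7 mutant as dispensed · Times – 1 h preincubation, 2 h reaction · Dosing – single nominal 8.5 µM compound dose, 0.8% DMSO final · Buffer or medium – Zinc-free 50 mM HEPES buffer, pH 7.4, with NaCl and Triton X-100 · Detection – Epi-absorbance of released pNA at 405 nm, two timepoints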
# procasp3 activ = procaspase-3 (human) activation; recombinant procaspase-3 D3A, Ac-DEVD-pNA absorbance 405 nm; P42574; activation, % at 8.5 µM; 330,000 tested, 0.11% active;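 active = activation above the mean of all tested compounds plus 3 SD, cut at about 21% in these data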;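 note: 0% = DMSO alone and 100% = DMSO wells spiked with extra 5 µM PC-3 D3A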
#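 assay system = Procaspase-3 D3A mutant | signal = absorbance at 405 nm, 0 and 120 min | times = 1 h preincubation plus 2 h reaction at 25 °C | repeats = single replicate | read-out = % activation between DMSO and enzyme-spiked controls | medium = Zinc-free HEPES saline buffer with Triton X-100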
# PHOSPHO1 inh = blocks human PHOSPHO1 phosphatase activity | Q8TCT1 | recombinant PHOSPHO1, absorbance phosphatase assay | inhibition, % at 13.3 µM | 290,000 tested, 1.1% active; in the data active = inhibition above about 60%
# IDE inh = inhibits human insulin-degrading enzyme in HEK cells; P14735; FAbetaB cleavage, fluorescence polarization; inhibition, % at 5.59 µM; 320,000 tested, 0.41% active; AID 434962;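 active = percent inhibition above the average of all tested compounds plus 3 SD, set per screening campaign, cut at about 16% in these data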;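 note: IDE supplied by intact live HEK cells; FP after avidin binding of uncleaved biotin substrate so inhibition keeps polarization high; 0% = DMSO wells and 100% = 60 µM reference IDE inhibitor Ii1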
# Casp3 counter = caspase-3 inhibition (UBC13 counter-screen); inhibition, % at 20 µM; Recombinant caspase-3, Caspase-Glo 3/7 luminescence, 60 min; shares compounds with UBC13 inh; 1,400 tested, 4% active;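 active = mean inhibition across replicates above about 26%, limit read from the data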;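 note: plate controls were DMSO with caspase-3 for no effect and DMSO wells lacking enzyme for full effect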
# Target sequence (P42574 whole entry, looked up): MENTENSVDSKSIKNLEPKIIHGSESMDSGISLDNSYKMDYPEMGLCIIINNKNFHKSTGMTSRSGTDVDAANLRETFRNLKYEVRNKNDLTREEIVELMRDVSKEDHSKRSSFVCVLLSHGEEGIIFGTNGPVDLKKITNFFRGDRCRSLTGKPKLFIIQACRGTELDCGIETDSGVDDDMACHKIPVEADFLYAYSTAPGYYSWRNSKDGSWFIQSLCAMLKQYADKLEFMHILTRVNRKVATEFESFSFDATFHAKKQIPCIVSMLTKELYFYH
# UBC13 conf = human UBC13 polyubiquitin inhibition, confirmed. shares compounds with UBC13 inh. UBC13 polyubiquitination, TR-FRET, biochemical. inhibition, % at 10 µM. 1,400 tested, 68% active. AID 488859; in the data active = inhibition above about 45%
# Active calls of the source: *; u = inconclusive; x = not tested or not shown.
SMILES,UBC13 inh,IDE act,procasp7 counter,procasp3 activ,PHOSPHO1 inh,IDE inh,Casp3 counter,UBC13 conf
Cc1ccc(C(C(=O)NCC2CCCO2)N(C(=O)c2snc(C(N)=O)c2N)c2ccc(F)cc2)o1 (stereo unspecified),46*,5,7,7,28,2,-5,39
OC(c1cc(C(F)(F)F)nc2c(Cl)cc(Cl)cc12)C1CCCCN1 (stereo unspecified),7,2,-7,14,24,0,x,x
CC(=NCc1ccco1)c1c(C)[nH]n(-c2nc3ccccc3s2)c1=O,53*,3,3,1,-2,8,78*,u
C#CCOCCOCCOCCNc1nc(N2CCN(C(=O)[C@H]([C@@H](C)CC)n3cc([C@@H](N)CC(C)C)nn3)CC2)nc(N2CCN(C(=O)[C@H]([C@@H](C)CC)n3cc([C@@H](N)CC(C)C)nn3)CC2)n1,66*,7,7,-13,9,15,-1,56*
O=C(NCC1CCCCC1)C1(CC2CC(c3cccc(Br)c3)=NO2)CCNCC1 (stereo unspecified),51*,4,2,-3,-13,5,5,52*
COc1cccc(COC(=O)Cc2ccc(S(=O)(=O)N3CCOCC3)s2)c1OC,2,2,3,9,x,-2,x,x
CCCCN1C(=O)C(C(=O)OCC)CC2=C1CCCC2=O (stereo unspecified),x,1,x,x,x,x,x,x
COCCNC(=S)N=Nc1c(O)[nH]c2ccc([N+](=O)[O-])cc12,89*,1,-1,2,33,-2,1,96*
COc1cc(C(C)=NNC(=O)c2ccncc2)ccc1O,x,1,x,x,x,x,x,x
Cc1ccc(S(=O)(=O)N(C)C)cc1NC(=O)CN1C(=O)NC2(CCCCCC2)C1=O,0,5,4,2,31,-4,x,x
O=C1c2cccc3cccc(c23)C(=O)N1CCN1CCN(CC(O)COCc2ccc(Cl)cc2)CC1 (stereo unspecified),98*,4,-2,4,-2,-1,-4,108*
NCCCCc1ccc2ccc3cccc4ccc1c2c34,49*,1,x,x,x,x,-1,85*
COc1cc(CCCN2C(N)=NC[C@@H]2c2ccccc2)cc(OC)c1OC,-2,7,7,7,35,0,x,x
COc1ccc(C(=O)CN2C(=O)NC3(CCCCCC3)C2=O)cc1,-1,4,-1,2,10,-4,x,x
Cc1ccc(S(=O)(=O)N(C)c2ccc(OC(=O)c3cccs3)cc2)cc1C,4,5,-5,-1,x,-5,x,x
CCn1c(=O)c(C(=O)NCCN2CCCCC2)c(O)c2ccccc21,48*,2,0,8,19,4,1,55*
Nc1c(C(=O)c2ccccc2)sc2nsc(SCCN3CCCC3)c12,-13,-24,-32,-36,6,6,x,x
CCN(CC)Cc1c(C(=O)N/N=C/c2cccc3ccccc23)nnn1-c1nonc1N,-14,5,7,1,17,5,x,x
Cc1ccccc1C(=O)Nc1ccnc(-c2ccncc2)n1,2,-3,5,9,24,7,x,x
COc1ccc(-c2sc3ccccc3c2-c2ccc(OCCN(C)C)cc2)cc1,87*,1,1,-2,x,7,-10,81*
COc1ccccc1NC(=O)COc1ccc(C(=O)NCc2ccccc2)cc1OC,70*,3,0,-1,x,0,-3,75*
Cc1cc(N)c2cc(NC(=O)/C=C/c3ccccc3Cl)ccc2n1,117*,28*,-2,5,37,-1,-1,129*
CCOC(=O)C1CCCN(C2=NC(=O)/C(=C/c3ccc(OC)c(OC)c3)S2)C1 (stereo unspecified),-11,-1,2,3,37,4,x,x
COC(=O)C1=C(C)N(CC2CC2)C(=NCc2cccc(C(F)(F)F)c2)N[C@H]1c1ccccc1,66*,2,-1,-4,x,0,3,75*
COCCCNC(=S)NCCNc1nc2cc(C)cc(C)c2cc1C#N,13,3,0,-7,8,1,x,x
SMILES,UBC13 inh,IDE act,procasp7 counter,procasp3 activ,PHOSPHO1 inh,IDE inh,Casp3 counter,UBC13 conf
NC1=NC[C@H](c2ccccc2)N1CCc1cc(C(F)(F)F)cc(C(F)(F)F)c1,80*,7,-9,5,13,1,-2,53*
O=C(Nc1c2c(nn1-c1ccccc1)CS(=O)(=O)C2)c1ccccc1Br,3,5,-5,0,41,-1,x,x
CCCn1c(=O)c(C(=O)Nc2ncccc2O)c(O)c2ccccc21,-11,-3,x,x,-18,x,x,x
COc1ccc(C[C@H]2CN3C(=NC[C@H]3Cc3ccccc3)N2CCNC(=O)CCC2CCCCC2)cc1,66*,9,2,3,14,-4,0,62*
COc1ccc(C(=O)/C=C2\Sc3ccccc3N2C)cc1,-6,x,-31,-25,15,-7,x,x
CCOC(=O)c1c(C)[nH]c(C)c1S(=O)(=O)NCCc1ccco1,2,2,-3,3,38,6,x,x
Cc1nc(Nc2cnc(/C=C/c3cc(C(=O)Nc4cccc(C(F)(F)F)c4)ccc3C)cn2)cc(N2CCNCC2)n1,88*,x,-36,-28,-24,4,5,116*
Cc1cccc(NC(=O)CSc2ncnc3sc(C)c(C)c23)n1,-8,-3,x,x,22,x,x,x
